Data on four molecules can be found in ChEMBL document CHEMBL4428035, “Urea derivates of ursolic, oleanolic and maslinic acid induce apoptosis and are selective cytotoxic for several human tumor cell lines” (Eur J Med Chem, 2016).

As a reminder, the EC50 is the concentration that produces a half-maximal response.

Active and inactive are the calls of the source. No cut-off for these calls is given here. Some results are limits rather than exact numbers.

In one data set the test system is HT-29. Briefly: Cytotoxicity against human HT-29 cells assessed as reduction in cell proliferation after 96 hrs by sulforhodamine B assay. The format is functional, cell-based. The following applies: HT-29, 96 h. For orientation: The SRB assay estimates cell density from bound dye.
For another data set, the system named is A549. Briefly: Cytotoxicity against human A549 cells assessed as reduction in cell proliferation after 96 hrs by sulforhodamine B assay. Format: functional, cell-based. To be noted: A549, 96 h.
Data set [1] is described as follows: Selectivity index, ratio of EC50 for mouse NIH/3T3 cells to EC50 for human SW1736 cells.
The nature of data set [2]: Selectivity index, ratio of EC50 for mouse NIH/3T3 cells to EC50 for human 518A2 cells.
Data set [3] is described as follows: Selectivity index, ratio of EC50 for mouse NIH/3T3 cells to EC50 for human MCF7 cells. To be noted: NIH/3T3 cells versus MCF7 cells.
The next data set concerns 518A2. Put plainly: Cytotoxicity against human 518A2 cells assessed as reduction in cell proliferation after 96 hrs by sulforhodamine B assay. Format: functional, cell-based. The following applies: 518A2, 96 h.
The nature of data set [4]: Selectivity index, ratio of EC50 for mouse NIH/3T3 cells to EC50 for human A549 cells. The following applies: NIH/3T3 cells versus A549 cells.
Data set [5] in a line: Selectivity index, ratio of EC50 for mouse NIH/3T3 cells to EC50 for human A2780 cells. To be noted: NIH/3T3 cells versus A2780 cells.
A further data set has as its system SW-1736. Briefly: Cytotoxicity against human SW1736 cells assessed as reduction in cell proliferation after 96 hrs by sulforhodamine B assay. The format is functional, cell-based. To be noted: SW-1736, 96 h.
Data set [6] can be described thus: Selectivity index, ratio of EC50 for mouse NIH/3T3 cells to EC50 for human FADU cells.
The next data set deals with NIH3T3. Briefly: Cytotoxicity against mouse NIH/3T3 cells assessed as reduction in cell proliferation after 96 hrs by sulforhodamine B assay. The format is ADME, cell-based. To be noted: NIH3T3, 96 h.
The subject of data set [7] is A2780. Briefly: Cytotoxicity against human A2780 cells assessed as reduction in cell proliferation after 96 hrs by sulforhodamine B assay. To be noted: A2780, 96 h. Format: functional, cell-based.
The nature of data set [8]: Selectivity index, ratio of EC50 for mouse NIH/3T3 cells to EC50 for human HT-29 cells. The following applies: NIH/3T3 cells versus HT-29 cells.
The subject of the next data set is MCF7. Put plainly: Cytotoxicity against human MCF7 cells assessed as reduction in cell proliferation after 96 hrs by sulforhodamine B assay. Format: functional, cell-based. To be noted: MCF7, 96 h.
A further data set relates to FaDu. Put plainly: Cytotoxicity against human FADU cells assessed as reduction in cell proliferation after 96 hrs by sulforhodamine B assay. Format: functional, cell-based.
In data set [9] the test system is A2780. Put plainly: Induction of apoptosis in human A2780 cells assessed as necrotic cells at 10 uM after 48 hrs by Annexin V/propidium iodide staining based flow cytometry relative to control. Format: functional. In a few lines:
(§1)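 Annexin V/propidium iodide staining of A2780 cells exposed to 10 µM compound for 24 h and 48 h, read by flow cytometry. Viable, apoptotic, necrotic and secondary-necrotic fractions were reported as relative changes versus untreated control (%).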
On the technique in general: Flow cytometry measures light scatter and fluorescence of single cells or particles in a stream.

Data set [10] has as its system A2780. Briefly: Induction of apoptosis in human A2780 cells assessed as necrotic cells at 10 uM after 24 hrs by Annexin V/propidium iodide staining based flow cytometry relative to control. Format: functional. Put shortly: as §1
In data set [11] the test system is A2780. Briefly: Cell cycle arrest in human A2780 cells assessed as decrease in G2/M phase at 10 uM after 24 hrs by FACS analysis. The format is functional, cell-based. Put shortly:
(§2)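 Living A2780 cells treated with 10 µM test agent for 24 h and 48 h, then examined for cell-cycle distribution by FACS. Phase populations (Sub-G1, G1/G0, S, G2/M) were quantified by model fitting and expressed as arithmetic means of the population distribution (%).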

For data set [12], the system named is A2780. Put plainly: Induction of apoptosis in human A2780 cells assessed as viable cells at 10 uM after 24 hrs by Annexin V/propidium iodide staining based flow cytometry relative to control. The format is functional. To be noted: A2780, 24 h, read-out: Activity. In a few lines: as §1
Data set [13] has as its system A2780. Briefly: Cell cycle arrest in human A2780 cells assessed as decrease in G1/G0 phase at 10 uM after 48 hrs by FACS analysis. The format is functional, cell-based. In a few lines: as §2
For data set [14], the system named is A2780. Put plainly: Cell cycle arrest in human A2780 cells assessed as decrease in S phase at 10 uM after 48 hrs by FACS analysis. The format is functional, cell-based. In a few lines:
as §2

Data set [15] relates to A2780. Briefly: Induction of apoptosis in human A2780 cells assessed as secondary necrotic cells at 10 uM after 24 hrs by Annexin V/propidium iodide staining based flow cytometry relative to control. The format is functional. In a few lines: as §1
For data set [16], the system named is A2780. Put plainly: Cell cycle arrest in human A2780 cells assessed as increase in S phase at 10 uM after 24 hrs by FACS analysis. Format: functional, cell-based. In a few lines: as §2
Data set [17] relates to A2780. Briefly: Induction of apoptosis in human A2780 cells assessed as apoptotic cells at 10 uM after 48 hrs by Annexin V/propidium iodide staining based flow cytometry relative to control. The format is functional. Put shortly: as §1
For data set [18], the system named is A2780. Briefly: Cell cycle arrest in human A2780 cells assessed as increase in subG1 phase at 10 uM after 48 hrs by FACS analysis. Format: functional, cell-based. Put shortly: as §2
For data set [19], the system named is A2780. Put plainly: Induction of apoptosis in human A2780 cells assessed as secondary necrotic cells at 10 uM after 48 hrs by Annexin V/propidium iodide staining based flow cytometry relative to control. Format: functional. In a few lines:
as §1

For data set [20], the system named is A2780. Briefly: Cell cycle arrest in human A2780 cells assessed as decrease in G1/G0 phase at 10 uM after 24 hrs by FACS analysis. The format is functional, cell-based. In a few lines:
as §2

Data set [21] relates to A2780. Briefly: Induction of apoptosis in human A2780 cells assessed as viable cells at 10 uM after 48 hrs by Annexin V/propidium iodide staining based flow cytometry relative to control. Format: functional. The following applies: A2780, 48 h, read-out: Activity. In a few lines: as §1
For data set [22], the system named is A2780. Put plainly: Induction of apoptosis in human A2780 cells assessed as apoptotic cells at 10 uM after 24 hrs by Annexin V/propidium iodide staining based flow cytometry relative to control. Format: functional. Put shortly:
as §1

For data set [23], the system named is A2780. Briefly: Induction of apoptosis in human A2780 cells assessed as caspase-3 activation up to 72 hrs by flow cytometry. The format is functional, cell-based. In a few lines: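 Caspase activation in A2780 cells was measured by flow cytometry after 24, 48 and 72 h of treatment.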

Turning to `COCCO[C@@H]1C[C@]2(C)[C@H]3CC=C4[C@@H]5CC(C)(C)CC[C@]5(C(=O)NCc5ccccc5)CC[C@@]4(C)[C@]3(C)CC[C@H]2C(C)(C)[C@H]1OCCOC`, the concentration for a half-maximal effect (EC50) is 4.9 µM in the data set on HT-29; 4.9 µM in the data set with A549; 3.5 µM in the data set on 518A2; 4.6 µM in the data set on SW-1736; 15.5 µM in the data set on NIH3T3; 2.7 µM with A2780 [7]. The EC50 in the data set on MCF7 is 6.8 µM. In addition, the “Ratio EC50” value in data set [1], in data set [2] and in data set [6] was 5 in each case. The selectivity ratio in [3], in [4], in [5] and in data set [8] was 5 each time.

Take `COCO[C@@H]1C[C@]2(C)[C@H]3CC=C4[C@@H]5CC(C)(C)CC[C@]5(C(=O)NCc5ccccc5)CC[C@@]4(C)[C@]3(C)CC[C@H]2C(C)(C)[C@H]1O`: the EC50 came out at 5.2 µM in the data set on HT-29; 12.8 µM with A549; 3.2 µM in the data set on 518A2; 3.3 µM with FaDu; 5.4 µM with SW-1736; 16.5 µM in the data set with NIH3T3. Besides, the EC50 in the data set on MCF7 worked out at 5.5 µM. Further, the selectivity ratio in data set [3], in [4], in [5] and in data set [8] was 5 each time.

As for `CC(=O)O[C@H]1C[C@]2(C)[C@H]3CC=C4[C@@H]5CC(C)(C)CC[C@]5(C(=O)NCc5ccccc5)CC[C@@]4(C)[C@]3(C)CC[C@H]2C(C)(C)[C@@H]1OC(C)=O`, the concentration for a half-maximal effect (EC50) stood at 5.2 µM in the data set with HT-29; 8.8 µM in the data set with A549; 2.3 µM in the data set on 518A2; 3.3 µM in the data set with FaDu; 5.2 µM with SW-1736; 7.7 µM in the data set on NIH3T3. Besides, the EC50 in the data set with A2780 [7] came to 1.1 µM; with MCF7, 7.6 µM. Further, the Activity is on record as 0% in the data set on A2780 [9]; 1% in the data set on A2780 [10]; 9% with A2780 [15]; 45% in the data set with A2780 [17]; 29% in the data set with A2780 [19]; 4% with A2780 [22]. Further, the result in the data set with A2780 [11], in the data set with A2780 [13], in the data set with A2780 [14], in the data set on A2780 [16], in the data set with A2780 [18] and in the data set with A2780 [20] was Active. The change in viable cells vs control (%) at 10 µM with A2780 [12] is -12%. The viability at 10 µM with A2780 [21] is -75%.

Consider `CC(=O)O[C@H]1C[C@]2(C)[C@H]3CC=C4[C@@H]5CC(C)(C)CC[C@]5(NC(=O)Nc5ccccc5)CC[C@@]4(C)[C@]3(C)CC[C@H]2C(C)(C)[C@H]1OC(C)=O`, for which the EC50 in the data set on HT-29 was 2.3 µM; in the data set on A549, 4.4 µM; in the data set with 518A2, 1.2 µM; in the data set with SW-1736, 2.8 µM; in the data set on NIH3T3, greater than 120 µM; with A2780 [7], 0.9 µM. Also, in the data set on MCF7, the EC50 is 2.8 µM. Also, the Activity was -1% with A2780 [10], 11% in the data set with A2780 [15] and 33% with A2780 [22]. The outcome in the data set on A2780 [11], in the data set with A2780 [13], in the data set on A2780 [14], in the data set on A2780 [16], in the data set on A2780 [18] and in the data set with A2780 [20] was Active. Further, in the data set on A2780 [12], the change in viable cells vs control (%) at 10 µM was -43%. Also, the outcome in the data set with A2780 [23] was inactive.
